# Assay results from ChEMBL document CHEMBL3124772, “Design, synthesis, and evaluation of conformationally restricted acetanilides as potent and selective β3 adrenergic receptor agonists for the treatment of overactive bladder” (J Med Chem, 2014).
# What was measured:
# [1] = molecular target: T1, Beta-3 adrenergic receptor (Homo sapiens, UniProt P13945); assay: Agonist activity at human beta-3 adrenergic receptor expressed in CHO cells assessed as increase in intracellular cAMP accumulation after 30 mins by time-resolved fluorescence assay; assay type: functional, cell-based
# In short: (§1)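 CHO cells stably transfected with cloned β3-AR, harvested after 3 days subculture with enzyme-free dissociation, 6000 cells in HBSS with 5 mM HEPES, 0.1% BSA and 0.6 mM IBMX. Ligand at 10⁻¹⁰ to 10⁻⁵ M final, 30 min room temperature with labeled cAMP antibody; LANCE TR-FRET read after 1 h detection, cAMP from standard curve.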
# Target sequence in this assay (P13945 whole entry): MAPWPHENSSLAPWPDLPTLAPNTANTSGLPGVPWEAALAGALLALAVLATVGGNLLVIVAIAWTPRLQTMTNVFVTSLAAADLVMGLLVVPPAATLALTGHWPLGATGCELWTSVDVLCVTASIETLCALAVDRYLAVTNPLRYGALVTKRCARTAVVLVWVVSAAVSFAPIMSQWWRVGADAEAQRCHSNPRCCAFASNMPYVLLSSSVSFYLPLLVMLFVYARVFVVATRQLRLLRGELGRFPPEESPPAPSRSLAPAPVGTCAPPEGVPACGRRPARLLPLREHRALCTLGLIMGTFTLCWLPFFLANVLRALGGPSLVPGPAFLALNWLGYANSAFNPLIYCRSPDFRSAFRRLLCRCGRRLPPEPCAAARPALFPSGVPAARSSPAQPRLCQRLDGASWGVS
# [2] = Intrinsic clearance in rat liver microsomes; assay type: ADME; settings: read-out: CLH
# [3] = Oral bioavailability in Sprague-Dawley rat at 2 mg/kg; assay type: ADME, organism-based; settings: in vivo
# [4] = molecular target: Beta-2 adrenergic receptor (Homo sapiens, UniProt P07550); assay: Displacement of [125I]-cyanopindolol from recombinant human beta-2 adrenergic receptor expressed in CHO cell membranes after 1 hr by scintillation counting analysis
# [5] = molecular target: Beta-3 adrenergic receptor (Canis lupus familiaris) (UniProt O02662); assay: Agonist activity at dog beta-3 adrenergic receptor expressed in CHO cells assessed as increase in intracellular cAMP accumulation at 10^-10 to 10^-5 M after 30 mins by time-resolved fluorescence assay relative to R-(-)isoproterenol; assay type: functional, cell-based; in short: as §1
# [6] = Plasma clearance in Beagle dog at 1 mg/kg, iv and 2 mg/kg, po; assay type: ADME, organism-based, Canis lupus familiaris
# [7] = test system: Plasma; assay: Unbound plasma concentration in acetic acid-induced Sprague-Dawley rat bladder hyperactivity model at 10 mg/kg, iv administered as 1 to 2 hrs infusion; assay type: ADME, organism-based; set-up: dose 10 mg/kg, route intravenous; settings: in vivo
# [8] = molecular target: Beta-3 adrenergic receptor (Rattus norvegicus) (UniProt P26255); assay: Agonist activity at rat beta-3 adrenergic receptor expressed in CHO cells assessed as increase in intracellular cAMP accumulation at 10^-10 to 10^-5 M after 30 mins by time-resolved fluorescence assay relative to R-(-)isoproterenol; assay type: functional, cell-based; in short: as §1
# [9] = molecular target: T1, Beta-3 adrenergic receptor; assay: Agonist activity at human beta-3 adrenergic receptor expressed in CHO cells assessed as increase in intracellular cAMP accumulation at 10^-10 to 10^-5 M after 30 mins by time-resolved fluorescence assay relative to R-(-)isoproterenol; assay type: functional, cell-based; in short: as §1
# Target sequence in this assay (P13945 whole entry, looked up): as the sequence (P13945 whole entry) above
# [10] = Lipophilicity, log D of the compound at pH 7.3; assay type: physicochemical; settings: buffer
# [11] = test system: Plasma; assay: Unbound plasma concentration in acetic acid-induced Sprague-Dawley rat bladder hyperactivity model at 1 mg/kg, iv administered as 1 to 2 hrs infusion; assay type: ADME, organism-based; set-up: dose 1 mg/kg, route intravenous; settings: in vivo
# [12] = Plasma clearance in Sprague-Dawley rat at 1 mg/kg, iv and 2 mg/kg, po; assay type: ADME, organism-based
# [13] = molecular target: Cytochrome P450 2C9 (Homo sapiens, UniProt P11712); assay: Inhibition of CYP2C9 in human liver microsomes assessed as diclofenac alpha'-hydroxylation; assay type: ADME
# [14] = Intrinsic clearance in monkey liver microsomes; assay type: ADME, Macaca mulatta, Microsome; settings: rhesus monkey, read-out: CLH
# [15] = molecular target: Cytochrome P450 3A4 (Homo sapiens, UniProt P08684); assay: Inhibition of CYP3A4 in human liver microsomes assessed as testosterone 6beta-hydroxylation; assay type: ADME
# [16] = molecular target: Cytochrome P450 2D6 (Homo sapiens, UniProt P10635); assay: Inhibition of CYP2D6 in human liver microsomes assessed as dextromethorphan O-demethylation; assay type: ADME
# [17] = Half life in Beagle dog at 1 mg/kg, iv and 2 mg/kg, po; assay type: ADME, organism-based, Canis lupus familiaris; settings: in vivo
# [18] = Fraction unbound in rhesus monkey plasma at 1 mg/kg, iv and 2 mg/kg, po; assay type: ADME, organism-based, Macaca mulatta
# [19] = molecular target: Beta-3 adrenergic receptor (Rattus norvegicus, UniProt P26255); assay: Agonist activity at rat beta-3 adrenergic receptor expressed in CHO cells assessed as increase in intracellular cAMP accumulation after 30 mins by time-resolved fluorescence assay; assay type: functional, cell-based; in short: as §1
# [20] = Plasma clearance in rhesus monkey at 1 mg/kg, iv and 2 mg/kg, po; assay type: ADME, organism-based, Macaca mulatta
# [21] = test system: Rattus norvegicus; assay: Reduction of micturition pressure at 27 uM unbound plasma level in acetic acid-induced Sprague-Dawley rat bladder hyperactivity model at 10 mg/kg, iv administered as 1 to 2 hrs infusion relative to vehicle-treated control; assay type: functional; set-up: scale not given: the % may be the effect or the level left
# [22] = Oral bioavailability in Beagle dog at 2 mg/kg; assay type: ADME, organism-based, Canis lupus familiaris; settings: in vivo
# [23] = Oral bioavailability in rhesus monkey at 2 mg/kg; assay type: ADME, organism-based, Macaca mulatta; settings: in vivo
# [24] = molecular target: Beta-3 adrenergic receptor (Canis lupus familiaris, UniProt O02662); assay: Agonist activity at dog beta-3 adrenergic receptor expressed in CHO cells assessed as increase in intracellular cAMP accumulation after 30 mins by time-resolved fluorescence assay; assay type: functional, cell-based; in short: as §1
# [25] = organism: Homo sapiens; assay: Selectivity ratio of IC50 for human SERT to EC50 for human beta-3 adrenergic receptor
# [26] = Fraction unbound in Sprague-Dawley rat plasma at 1 mg/kg, iv and 2 mg/kg, po; assay type: ADME, organism-based; settings: Sprague-Dawley, plasma
# [27] = molecular target: Voltage-gated inwardly rectifying potassium channel KCNH2 (Homo sapiens, UniProt Q12809); assay: Inhibition of human ERG
# [28] = Half life in Sprague-Dawley rat at 1 mg/kg, iv and 2 mg/kg, po; assay type: ADME, organism-based; settings: in vivo
# [29] = Half life in rhesus monkey at 1 mg/kg, iv and 2 mg/kg, po; assay type: ADME, organism-based, Macaca mulatta; settings: in vivo
# [30] = molecular target: Voltage-dependent L-type calcium channel subunit alpha-1C (Homo sapiens, UniProt Q13936); assay: Displacement of [3H]-diltiazem from human CaV1.2
# [31] = molecular target: Beta-3 adrenergic receptor (Macaca mulatta) (UniProt Q28524); assay: Agonist activity at rhesus monkey beta-3 adrenergic receptor expressed in CHO cells assessed as increase in intracellular cAMP accumulation at 10^-10 to 10^-5 M after 30 mins by time-resolved fluorescence assay relative to R-(-)isoproterenol; assay type: functional, cell-based; in short: as §1
# [32] = Intrinsic clearance in human liver microsomes; assay type: ADME; settings: read-out: CLH
# [33] = molecular target: Beta-3 adrenergic receptor (Macaca mulatta, UniProt Q28524); assay: Agonist activity at rhesus monkey beta-3 adrenergic receptor expressed in CHO cells assessed as increase in intracellular cAMP accumulation after 30 mins by time-resolved fluorescence assay; assay type: functional, cell-based; in short: as §1
# [34] = test system: Rattus norvegicus; assay: Reduction of micturition pressure in iv dosed acetic acid-induced Sprague-Dawley rat bladder hyperactivity model administered as 1 to 2 hrs infusion; assay type: functional, organism-based
# [35] = Apparent permeability in MDCK2 cells; assay type: ADME, cell-based, Canis lupus familiaris, MDCK-II; settings: dog, MDCK
# [36] = molecular target: Sodium-dependent serotonin transporter (Homo sapiens, UniProt P31645); assay: Inhibition of human SERT expressed in HEK293 cells incubated for 30 mins prior to fluorescent substrate addition measured after 30 mins by fluorescent dye uptake assay; assay type: cell-based
# In short: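 HEK293 stably expressing human SERT, 20000 cells/well plated overnight at 37 °C, then in HBSS with 20 mM HEPES and 0.1% BSA. Compound added from 100× DMSO stock, 30 min at 37 °C, then fluorescent transporter substrate for 30 more min. Fluorescence read at 440/520 nm, normalized to DMSO (0%) and 10 μM fluoxetine (100%), four-parameter fit for IC50.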
# [37] = Fraction unbound in Beagle dog plasma at 1 mg/kg, iv and 2 mg/kg, po; assay type: ADME, organism-based, Canis lupus familiaris
# [38] = molecular target: Beta-1 adrenergic receptor (Homo sapiens, UniProt P08588); assay: Displacement of [125I]-cyanopindolol from recombinant human beta-1 adrenergic receptor expressed in CHO cell membranes after 1 hr by scintillation counting analysis
# [39] = test system: Plasma; assay: Unbound plasma concentration in acetic acid-induced Sprague-Dawley rat bladder hyperactivity model at 3 mg/kg, iv administered as 1 to 2 hrs infusion; assay type: ADME, organism-based; set-up: dose 3 mg/kg, route intravenous; settings: in vivo
# [40] = molecular target: Sodium channel protein type 5 subunit alpha (Homo sapiens, UniProt Q14524); assay: Inhibition of human NaV1.5
# [41] = Intrinsic clearance in dog liver microsomes; assay type: ADME, Canis lupus familiaris; settings: read-out: CLH
# Sequence of Sodium-dependent serotonin transporter (P31645 whole entry): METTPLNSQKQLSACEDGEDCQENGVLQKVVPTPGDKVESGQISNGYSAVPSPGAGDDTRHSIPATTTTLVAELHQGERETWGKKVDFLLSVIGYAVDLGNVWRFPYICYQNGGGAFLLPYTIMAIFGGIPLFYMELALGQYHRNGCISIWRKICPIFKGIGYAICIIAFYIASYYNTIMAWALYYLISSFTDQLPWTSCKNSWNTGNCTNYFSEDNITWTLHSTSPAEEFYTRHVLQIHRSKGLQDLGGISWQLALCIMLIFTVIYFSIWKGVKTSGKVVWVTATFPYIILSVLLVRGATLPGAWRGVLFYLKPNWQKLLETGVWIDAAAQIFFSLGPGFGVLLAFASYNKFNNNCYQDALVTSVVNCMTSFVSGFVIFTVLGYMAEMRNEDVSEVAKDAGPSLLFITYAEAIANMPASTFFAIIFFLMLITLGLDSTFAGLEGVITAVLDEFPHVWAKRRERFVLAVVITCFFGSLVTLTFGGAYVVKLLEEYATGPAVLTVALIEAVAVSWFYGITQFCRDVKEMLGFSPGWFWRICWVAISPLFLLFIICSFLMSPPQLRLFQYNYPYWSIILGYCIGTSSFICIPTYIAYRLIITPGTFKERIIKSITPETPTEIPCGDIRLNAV
# Sequence of Cytochrome P450 3A4 (P08684 whole entry): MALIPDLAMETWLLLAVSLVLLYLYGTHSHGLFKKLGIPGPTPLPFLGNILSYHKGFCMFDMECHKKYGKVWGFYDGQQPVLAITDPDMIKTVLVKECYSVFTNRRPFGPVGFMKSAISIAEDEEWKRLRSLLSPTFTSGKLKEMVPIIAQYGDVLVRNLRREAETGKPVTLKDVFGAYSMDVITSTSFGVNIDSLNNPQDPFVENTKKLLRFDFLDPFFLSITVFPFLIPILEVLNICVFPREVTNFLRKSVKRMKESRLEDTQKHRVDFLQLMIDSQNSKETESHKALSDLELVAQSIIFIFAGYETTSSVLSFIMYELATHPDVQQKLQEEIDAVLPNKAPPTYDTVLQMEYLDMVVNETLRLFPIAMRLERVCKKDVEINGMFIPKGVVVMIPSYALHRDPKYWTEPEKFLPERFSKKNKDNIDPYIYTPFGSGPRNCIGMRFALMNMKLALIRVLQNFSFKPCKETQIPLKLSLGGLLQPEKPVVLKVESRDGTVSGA
# Sequence of Voltage-dependent L-type calcium channel subunit alpha-1C (Q13936 whole entry): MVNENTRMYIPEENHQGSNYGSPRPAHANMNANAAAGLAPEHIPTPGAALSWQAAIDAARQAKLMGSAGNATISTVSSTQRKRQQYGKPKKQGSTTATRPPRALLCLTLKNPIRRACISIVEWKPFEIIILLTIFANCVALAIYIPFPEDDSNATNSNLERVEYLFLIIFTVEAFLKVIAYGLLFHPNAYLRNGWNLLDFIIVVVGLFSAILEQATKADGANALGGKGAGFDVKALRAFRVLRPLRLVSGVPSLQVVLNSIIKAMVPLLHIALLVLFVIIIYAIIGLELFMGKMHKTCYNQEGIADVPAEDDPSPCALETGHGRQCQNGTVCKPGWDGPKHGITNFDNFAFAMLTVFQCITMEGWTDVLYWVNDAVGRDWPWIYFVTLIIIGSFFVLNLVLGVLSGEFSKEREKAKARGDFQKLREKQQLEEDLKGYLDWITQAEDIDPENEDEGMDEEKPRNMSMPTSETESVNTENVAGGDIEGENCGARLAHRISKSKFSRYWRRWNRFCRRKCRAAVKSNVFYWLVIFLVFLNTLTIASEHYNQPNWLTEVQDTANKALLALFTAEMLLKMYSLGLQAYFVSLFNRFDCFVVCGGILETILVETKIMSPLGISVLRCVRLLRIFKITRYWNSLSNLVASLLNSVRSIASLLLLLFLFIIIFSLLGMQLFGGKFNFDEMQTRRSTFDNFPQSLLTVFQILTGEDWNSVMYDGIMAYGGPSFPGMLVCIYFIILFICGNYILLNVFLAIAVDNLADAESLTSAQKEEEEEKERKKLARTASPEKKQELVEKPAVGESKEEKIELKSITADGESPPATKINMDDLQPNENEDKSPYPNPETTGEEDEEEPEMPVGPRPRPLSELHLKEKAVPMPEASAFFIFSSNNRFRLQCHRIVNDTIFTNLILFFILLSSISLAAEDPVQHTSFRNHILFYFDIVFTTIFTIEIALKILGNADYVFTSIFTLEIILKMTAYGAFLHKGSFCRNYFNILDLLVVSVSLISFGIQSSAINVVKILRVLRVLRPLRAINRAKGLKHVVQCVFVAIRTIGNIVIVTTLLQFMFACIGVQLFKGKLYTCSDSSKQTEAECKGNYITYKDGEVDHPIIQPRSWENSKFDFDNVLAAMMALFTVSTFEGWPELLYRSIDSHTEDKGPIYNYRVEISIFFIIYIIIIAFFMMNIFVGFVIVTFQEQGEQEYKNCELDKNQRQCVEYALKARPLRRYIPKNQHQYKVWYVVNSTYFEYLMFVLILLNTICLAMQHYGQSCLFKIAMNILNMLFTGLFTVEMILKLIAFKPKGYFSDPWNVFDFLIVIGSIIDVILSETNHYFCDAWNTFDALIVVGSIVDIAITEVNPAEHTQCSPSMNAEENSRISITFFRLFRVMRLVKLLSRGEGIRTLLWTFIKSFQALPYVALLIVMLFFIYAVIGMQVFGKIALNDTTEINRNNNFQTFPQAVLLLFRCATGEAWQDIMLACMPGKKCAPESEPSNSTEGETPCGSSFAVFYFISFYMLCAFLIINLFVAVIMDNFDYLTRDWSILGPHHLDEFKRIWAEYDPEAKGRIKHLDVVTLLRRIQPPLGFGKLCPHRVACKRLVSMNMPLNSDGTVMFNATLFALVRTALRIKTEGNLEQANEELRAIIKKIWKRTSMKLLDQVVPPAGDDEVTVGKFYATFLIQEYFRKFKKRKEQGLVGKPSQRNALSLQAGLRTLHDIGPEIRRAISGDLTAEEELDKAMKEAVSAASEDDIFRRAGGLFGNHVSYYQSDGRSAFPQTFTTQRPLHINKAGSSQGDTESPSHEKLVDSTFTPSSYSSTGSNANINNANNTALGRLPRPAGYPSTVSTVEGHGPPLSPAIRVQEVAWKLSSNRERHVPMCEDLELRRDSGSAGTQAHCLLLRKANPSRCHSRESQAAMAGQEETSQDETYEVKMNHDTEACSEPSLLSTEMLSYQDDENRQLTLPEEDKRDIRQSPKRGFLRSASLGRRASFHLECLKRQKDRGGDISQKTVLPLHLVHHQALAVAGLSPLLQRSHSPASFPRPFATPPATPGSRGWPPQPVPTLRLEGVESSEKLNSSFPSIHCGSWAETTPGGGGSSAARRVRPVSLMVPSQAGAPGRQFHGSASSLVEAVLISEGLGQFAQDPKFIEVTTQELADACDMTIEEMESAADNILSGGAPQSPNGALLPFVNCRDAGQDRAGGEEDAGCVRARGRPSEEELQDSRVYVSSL
# Sequence of Cytochrome P450 2C9 (P11712 whole entry): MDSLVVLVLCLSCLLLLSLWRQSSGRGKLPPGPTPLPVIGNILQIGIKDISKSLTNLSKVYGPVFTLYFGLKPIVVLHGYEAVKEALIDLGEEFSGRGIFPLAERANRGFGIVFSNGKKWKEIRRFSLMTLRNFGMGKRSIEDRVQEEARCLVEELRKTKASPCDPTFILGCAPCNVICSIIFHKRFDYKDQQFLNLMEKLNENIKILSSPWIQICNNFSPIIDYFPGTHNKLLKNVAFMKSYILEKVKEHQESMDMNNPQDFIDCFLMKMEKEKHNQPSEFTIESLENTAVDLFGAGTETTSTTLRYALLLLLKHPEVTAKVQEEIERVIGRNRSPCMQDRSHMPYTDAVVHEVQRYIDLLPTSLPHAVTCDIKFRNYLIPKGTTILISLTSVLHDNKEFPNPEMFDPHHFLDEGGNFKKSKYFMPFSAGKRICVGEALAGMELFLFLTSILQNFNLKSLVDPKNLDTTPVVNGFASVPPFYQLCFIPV
# Sequence of Beta-3 adrenergic receptor (Canis lupus familiaris, UniProt O02662) (O02662 whole entry): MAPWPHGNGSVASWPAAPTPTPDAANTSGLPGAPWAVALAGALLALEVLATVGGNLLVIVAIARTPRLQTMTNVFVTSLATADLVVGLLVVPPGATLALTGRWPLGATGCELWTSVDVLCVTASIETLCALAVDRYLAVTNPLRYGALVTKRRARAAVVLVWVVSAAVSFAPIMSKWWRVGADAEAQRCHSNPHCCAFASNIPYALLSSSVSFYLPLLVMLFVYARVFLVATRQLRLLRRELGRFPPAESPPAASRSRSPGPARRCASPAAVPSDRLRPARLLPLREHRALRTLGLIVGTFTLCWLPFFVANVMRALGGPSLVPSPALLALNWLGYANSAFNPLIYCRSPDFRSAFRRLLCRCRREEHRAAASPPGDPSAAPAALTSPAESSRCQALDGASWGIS
# Sequence of Beta-3 adrenergic receptor (Canis lupus familiaris) (O02662 whole entry): as above
structure (smiles),measurement,setting,value
O=C(Nc1ccc(C[C@@H]2CC[C@H]([C@H](O)c3cccnc3)N2)cc1)[C@@H]1CCc2ccnn21,EC50,[1],3.7 nM
same,CLint scaled,[2],55 mL/min/kg
same,bioavailability,[3],35%
same,IC50,[4],> 20000 nM
same,Activity,[5],86%
same,clearance,[6],34 mL/min/kg
same,Cp(f),[7],26.8 µM
same,Activity,[8],98%
same,Activity,[9],84%
same,logD,[10],0.9
same,Cp(f),[11],2 µM
same,clearance,[12],24 mL/min/kg
same,IC50,[13],> 100000 nM
same,CLint scaled,[14],261 mL/min/kg
same,IC50,[15],> 100000 nM
same,IC50,[16],> 100000 nM
same,half-life,[17],8 h
same,fraction unbound,[18],1
same,EC50,[19],434 nM
same,clearance,[20],36 mL/min/kg
same,Activity,[21],69%
same,bioavailability,[22],100%
same,bioavailability,[23],11%
same,EC50,[24],22 nM
same,Ratio IC50/EC50,[25],243
same,fraction unbound,[26],0.36
same,IC50,[27],> 30000 nM
same,half-life,[28],3 h
same,half-life,[29],4 h
same,IC50,[30],> 30000 nM
same,Activity,[31],93%
same,CLint scaled,[32],19 mL/min/kg
same,EC50,[33],4.7 nM
same,Activity,[34],Dose-dependent effect
same,Papp,[35],6 ×10⁻⁶ cm/s
same,IC50,[36],898 nM
same,fraction unbound,[37],0.7
same,IC50,[38],> 20000 nM
same,Cp(f),[39],7.6 µM
same,IC50,[40],> 30000 nM
same,CLint scaled,[41],31 mL/min/kg
